From ChEMBL document CHEMBL1142492 (J Med Chem, 2008)

Legend:
[1] = biological target: cAMP-dependent protein kinase catalytic subunit alpha (Homo sapiens) (UniProt P17612); assay: Inhibition of PKAC-alpha at 3 uM
[2] = biological target: Tyrosine-protein kinase SYK (Homo sapiens) (UniProt P43405); assay: Inhibition of SYK at 3 uM
[3] = biological target: TRAF2 and NCK-interacting protein kinase (Homo sapiens) (UniProt Q9UKE5); assay: Inhibition of TNIK at 3 uM
[4] = test system: Mast/stem cell growth factor receptor Kit (Homo sapiens), P10721 [V559D,T670I]; assay: Inhibition of KIT V559D,T670I mutant at 3 uM
[5] = biological target: Serine/threonine-protein kinase 10 (Homo sapiens) (UniProt O94804); assay: Inhibition of LOK at 3 uM
[6] = biological target: Tyrosine-protein kinase Fyn (Homo sapiens) (UniProt P06241); assay: Inhibition of FYN at 3 uM
In short: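 Single-concentration kinase panel scoring: each value is the percentage of enzyme activity remaining relative to a DMSO-only control. An activity statistically indistinct from DMSO control was scored "no hit".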

[7] = biological target: Insulin receptor (Homo sapiens) (UniProt P06213); assay: Inhibition of INSR at 3 uM
[8] = biological target: Insulin receptor-related protein (Homo sapiens) (UniProt P14616); assay: Inhibition of INSRR at 3 uM
[9] = biological target: Mitogen-activated protein kinase kinase kinase 4 (Homo sapiens) (UniProt Q9Y6R4); assay: Inhibition of MAP3K4 at 3 uM
[10] = biological target: Maternal embryonic leucine zipper kinase (Homo sapiens) (UniProt Q14680); assay: Inhibition of MELK at 3 uM
[11] = biological target: Mitogen-activated protein kinase kinase kinase 10 (Homo sapiens) (UniProt Q02779); assay: Inhibition of MLK2 at 3 uM
[12] = biological target: Myosin light chain kinase 2, skeletal/cardiac muscle (Homo sapiens) (UniProt Q9H1R3); assay: Inhibition of MYLK2 at 3 uM
[13] = biological target: Myosin-IIIb (Homo sapiens) (UniProt Q8WXR4); assay: Inhibition of MYO3B at 3 uM
[14] = biological target: Serine/threonine-protein kinase 38-like (Homo sapiens) (UniProt Q9Y2H1); assay: Inhibition of NDR2 at 3 uM
[15] = biological target: Serine/threonine-protein kinase Nek5 (Homo sapiens) (UniProt Q6P3R8); assay: Inhibition of NEK5 at 3 uM
[16] = biological target: Serine/threonine-protein kinase PAK 4 (Homo sapiens) (UniProt O96013); assay: Inhibition of PAK4 at 3 uM
[17] = biological target: Serine/threonine-protein kinase PAK 6 (Homo sapiens) (UniProt Q9NQU5); assay: Inhibition of PAK6 at 3 uM
[18] = biological target: Phosphatidylinositol 4-phosphate 3-kinase C2 domain-containing subunit beta (Homo sapiens) (UniProt O00750); assay: Inhibition of PIK3C2B at 3 uM
[19] = biological target: Wee1-like protein kinase (Homo sapiens) (UniProt P30291); assay: Inhibition of WEE1 at 3 uM
[20] = biological target: Tyrosine-protein kinase Yes (Homo sapiens) (UniProt P07947); assay: Inhibition of YES at 3 uM
[21] = biological target: Serine/threonine-protein kinase 25 (Homo sapiens) (UniProt O00506); assay: Inhibition of YSK1 at 3 uM
[22] = Clearance in Sprague-Dawley rat at 1 mg/kg, iv; details: in vivo
CYP3A4 = CYP3A4 (Homo sapiens, UniProt P08684); assay: Inhibition of human CYP3A4 at 10 uM; type: ADME
CYP2D6 = CYP2D6 (Homo sapiens, UniProt P10635); assay: Inhibition of human CYP2D6 at 10 uM; type: ADME
[23] = biological target: Alpha-1B adrenergic receptor (Rattus norvegicus) (UniProt P15823); assay: Inhibition of rat adrenergic Alpha-1B receptor at 3 uM
[24] = biological target: Beta-1 adrenergic receptor (Homo sapiens) (UniProt P08588); assay: Inhibition of human adrenergic beta-1 receptor at 3 uM
In short: (§1)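 Counter-screen binding/enzyme panel at single 3 μM, n=2; results as percent inhibition. Species per target as listed (rat NMDA, GABAA sites; human receptors, transporters; rabbit ACE).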

[25] = biological target: Beta-2 adrenergic receptor (Homo sapiens) (UniProt P07550); assay: Inhibition of human adrenergic beta2 receptor at 3 uM; in short: as §1
[26] = biological target: D(2) dopamine receptor (Homo sapiens) (UniProt P14416); assay: Inhibition of human dopamine D2S receptor at 3 uM; in short: as §1
[27] = biological target: Estrogen receptor (Homo sapiens) (UniProt P03372); assay: Inhibition of human ERalpha at 3 uM; in short: as §1
[28] = biological target: Pyroglutamylated RF-amide peptide receptor (Homo sapiens) (UniProt Q96P65); assay: Inhibition of human GPR103 at 3 uM; in short: as §1
[29] = biological target: Gamma-aminobutyric acid receptor subunit alpha-1 (Rattus norvegicus) (UniProt P62813); assay: Displacement of muscimol from rat GABAA1 receptor at 3 uM; in short: as §1
[30] = biological target: Neuropeptide Y receptor type 1 (Homo sapiens) (UniProt P25929); assay: Inhibition of human neuropeptide Y Y1 receptor at 3 uM; in short: as §1
[31] = biological target: Acetylcholine receptor subunit alpha (Homo sapiens) (UniProt P02708); assay: Displacement of bungarotoxin from human nAChR alpha1 receptor at 3 uM
In short: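 Counter-screen of human nicotinic α1 receptor binding, assayed by bungarotoxin displacement.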

[32] = biological target: Mu-type opioid receptor (Homo sapiens) (UniProt P35372); assay: Inhibition of human mu opioid receptor at 3 uM; in short: as §1
[33] = biological target: Cyclin-dependent kinase 2 (Homo sapiens) (UniProt P24941); assay: Inhibition of CDK2 at 3 uM
[34] = biological target: Cyclin-dependent kinase 8 (Homo sapiens) (UniProt P49336); assay: Inhibition of CDK8 at 3 uM
[35] = biological target: BMP-2-inducible protein kinase (Homo sapiens) (UniProt Q9NSY1); assay: Inhibition of BIKE at 3 uM
[36] = biological target: Serine/threonine-protein kinase BRSK1 (Homo sapiens) (UniProt Q8TDC3); assay: Inhibition of BRSK1 at 3 uM
[37] = biological target: Serine/threonine-protein kinase Chk1 (Homo sapiens) (UniProt O14757); assay: Inhibition of CHEK1 at 3 uM
[38] = biological target: Sodium-dependent noradrenaline transporter (Homo sapiens) (UniProt P23975); assay: Inhibition of human NET at 3 uM; in short: as §1
[39] = biological target: Casein kinase I isoform alpha-like (Homo sapiens) (UniProt Q8N752); assay: Inhibition of CSNK1A1L at 3 uM
[40] = biological target: Casein kinase I isoform delta (Homo sapiens) (UniProt P48730); assay: Inhibition of CSNK1D at 3 uM
[41] = biological target: Calcium/calmodulin-dependent protein kinase kinase 2 (Homo sapiens) (UniProt Q96RR4); assay: Inhibition of CAMKK2 at 3 uM
[42] = test system: Epidermal growth factor receptor (Homo sapiens), P00533 [G719S]; assay: Inhibition of EGFR G719S mutant at 3 uM; type: protein assay
Rattus norvegicus = species: Rattus norvegicus; details: 3 uM
in vivo = details: Sprague-Dawley, rat, plasma, iv, 1 mg/kg

Epidermal growth factor receptor (Homo sapiens), P00533 [G719S], sequence (P00533 whole entry G719S): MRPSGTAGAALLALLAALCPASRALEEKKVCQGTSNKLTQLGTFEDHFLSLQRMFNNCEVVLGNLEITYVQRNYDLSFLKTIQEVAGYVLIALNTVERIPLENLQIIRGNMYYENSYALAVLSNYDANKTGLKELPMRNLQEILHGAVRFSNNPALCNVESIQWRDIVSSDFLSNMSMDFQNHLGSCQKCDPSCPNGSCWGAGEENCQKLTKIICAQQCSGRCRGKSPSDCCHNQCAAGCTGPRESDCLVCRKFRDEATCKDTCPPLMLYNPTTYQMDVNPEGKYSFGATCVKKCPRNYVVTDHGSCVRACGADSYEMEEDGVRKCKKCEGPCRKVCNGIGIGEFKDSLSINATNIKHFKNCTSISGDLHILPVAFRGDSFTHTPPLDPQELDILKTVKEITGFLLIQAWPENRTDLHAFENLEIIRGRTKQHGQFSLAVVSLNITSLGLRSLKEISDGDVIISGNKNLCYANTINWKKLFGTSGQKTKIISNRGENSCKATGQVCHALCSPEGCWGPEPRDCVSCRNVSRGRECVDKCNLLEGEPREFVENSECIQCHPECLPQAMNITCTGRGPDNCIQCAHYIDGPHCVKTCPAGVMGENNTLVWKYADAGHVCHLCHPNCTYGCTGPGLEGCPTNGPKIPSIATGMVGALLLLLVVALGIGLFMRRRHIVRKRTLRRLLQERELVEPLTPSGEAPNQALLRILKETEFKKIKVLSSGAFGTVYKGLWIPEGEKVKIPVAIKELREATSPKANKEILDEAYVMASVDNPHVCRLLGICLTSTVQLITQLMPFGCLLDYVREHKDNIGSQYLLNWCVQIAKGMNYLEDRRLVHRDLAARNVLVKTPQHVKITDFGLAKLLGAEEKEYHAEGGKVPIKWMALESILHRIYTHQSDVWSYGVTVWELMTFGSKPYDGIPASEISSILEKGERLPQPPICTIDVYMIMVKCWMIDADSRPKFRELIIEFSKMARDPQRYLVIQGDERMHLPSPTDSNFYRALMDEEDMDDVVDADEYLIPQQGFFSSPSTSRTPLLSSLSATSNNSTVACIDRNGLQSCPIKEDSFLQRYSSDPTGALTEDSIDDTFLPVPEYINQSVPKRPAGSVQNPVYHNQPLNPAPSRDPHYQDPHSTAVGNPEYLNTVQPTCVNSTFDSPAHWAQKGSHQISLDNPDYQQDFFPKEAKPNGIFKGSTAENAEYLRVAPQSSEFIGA
D(2) dopamine receptor (Homo sapiens), sequence (P14416 whole entry): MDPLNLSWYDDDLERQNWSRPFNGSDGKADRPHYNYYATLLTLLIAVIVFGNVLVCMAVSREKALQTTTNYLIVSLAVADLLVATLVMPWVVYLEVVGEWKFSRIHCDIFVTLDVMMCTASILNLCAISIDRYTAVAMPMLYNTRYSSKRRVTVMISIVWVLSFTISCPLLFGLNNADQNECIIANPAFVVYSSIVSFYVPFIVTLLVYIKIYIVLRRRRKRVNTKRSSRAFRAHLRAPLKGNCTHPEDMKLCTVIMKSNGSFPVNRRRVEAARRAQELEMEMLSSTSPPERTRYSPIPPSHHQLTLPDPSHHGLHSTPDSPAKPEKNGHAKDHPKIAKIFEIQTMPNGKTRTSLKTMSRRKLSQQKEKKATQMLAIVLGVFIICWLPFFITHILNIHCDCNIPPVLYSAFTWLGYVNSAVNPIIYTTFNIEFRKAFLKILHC
Sodium-dependent noradrenaline transporter (Homo sapiens), sequence (P23975 whole entry, canonical isoform): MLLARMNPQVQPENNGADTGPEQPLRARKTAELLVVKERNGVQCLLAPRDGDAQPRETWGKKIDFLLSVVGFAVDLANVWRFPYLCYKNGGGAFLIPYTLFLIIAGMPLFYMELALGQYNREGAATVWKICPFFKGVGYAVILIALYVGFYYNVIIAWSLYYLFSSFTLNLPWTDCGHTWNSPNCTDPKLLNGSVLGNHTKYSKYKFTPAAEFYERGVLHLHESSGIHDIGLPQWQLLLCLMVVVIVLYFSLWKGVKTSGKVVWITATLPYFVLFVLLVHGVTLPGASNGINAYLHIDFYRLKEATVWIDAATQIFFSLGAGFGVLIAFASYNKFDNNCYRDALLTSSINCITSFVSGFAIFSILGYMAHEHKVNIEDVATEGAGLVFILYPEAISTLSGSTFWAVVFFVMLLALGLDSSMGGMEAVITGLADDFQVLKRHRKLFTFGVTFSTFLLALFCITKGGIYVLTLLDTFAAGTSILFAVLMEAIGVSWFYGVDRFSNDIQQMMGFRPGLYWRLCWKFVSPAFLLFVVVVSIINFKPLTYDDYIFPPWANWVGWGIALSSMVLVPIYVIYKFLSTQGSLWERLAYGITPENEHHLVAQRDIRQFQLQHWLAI
Myosin light chain kinase 2, skeletal/cardiac muscle (Homo sapiens), sequence (Q9H1R3 whole entry): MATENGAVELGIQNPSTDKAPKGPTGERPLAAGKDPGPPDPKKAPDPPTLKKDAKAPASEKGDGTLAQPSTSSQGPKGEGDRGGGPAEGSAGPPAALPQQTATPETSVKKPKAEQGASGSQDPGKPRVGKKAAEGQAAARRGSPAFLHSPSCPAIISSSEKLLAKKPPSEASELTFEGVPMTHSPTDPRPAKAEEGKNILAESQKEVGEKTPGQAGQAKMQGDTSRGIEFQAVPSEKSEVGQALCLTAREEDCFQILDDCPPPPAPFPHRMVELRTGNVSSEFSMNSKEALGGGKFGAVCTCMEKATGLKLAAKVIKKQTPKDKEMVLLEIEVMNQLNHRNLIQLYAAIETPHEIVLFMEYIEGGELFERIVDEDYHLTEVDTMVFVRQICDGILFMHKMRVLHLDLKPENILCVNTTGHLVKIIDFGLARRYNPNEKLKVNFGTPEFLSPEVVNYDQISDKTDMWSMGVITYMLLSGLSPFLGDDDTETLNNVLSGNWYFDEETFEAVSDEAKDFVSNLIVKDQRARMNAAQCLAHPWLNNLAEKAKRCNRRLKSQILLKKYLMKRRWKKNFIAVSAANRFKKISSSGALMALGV
Myosin-IIIb (Homo sapiens), sequence (Q8WXR4 whole entry): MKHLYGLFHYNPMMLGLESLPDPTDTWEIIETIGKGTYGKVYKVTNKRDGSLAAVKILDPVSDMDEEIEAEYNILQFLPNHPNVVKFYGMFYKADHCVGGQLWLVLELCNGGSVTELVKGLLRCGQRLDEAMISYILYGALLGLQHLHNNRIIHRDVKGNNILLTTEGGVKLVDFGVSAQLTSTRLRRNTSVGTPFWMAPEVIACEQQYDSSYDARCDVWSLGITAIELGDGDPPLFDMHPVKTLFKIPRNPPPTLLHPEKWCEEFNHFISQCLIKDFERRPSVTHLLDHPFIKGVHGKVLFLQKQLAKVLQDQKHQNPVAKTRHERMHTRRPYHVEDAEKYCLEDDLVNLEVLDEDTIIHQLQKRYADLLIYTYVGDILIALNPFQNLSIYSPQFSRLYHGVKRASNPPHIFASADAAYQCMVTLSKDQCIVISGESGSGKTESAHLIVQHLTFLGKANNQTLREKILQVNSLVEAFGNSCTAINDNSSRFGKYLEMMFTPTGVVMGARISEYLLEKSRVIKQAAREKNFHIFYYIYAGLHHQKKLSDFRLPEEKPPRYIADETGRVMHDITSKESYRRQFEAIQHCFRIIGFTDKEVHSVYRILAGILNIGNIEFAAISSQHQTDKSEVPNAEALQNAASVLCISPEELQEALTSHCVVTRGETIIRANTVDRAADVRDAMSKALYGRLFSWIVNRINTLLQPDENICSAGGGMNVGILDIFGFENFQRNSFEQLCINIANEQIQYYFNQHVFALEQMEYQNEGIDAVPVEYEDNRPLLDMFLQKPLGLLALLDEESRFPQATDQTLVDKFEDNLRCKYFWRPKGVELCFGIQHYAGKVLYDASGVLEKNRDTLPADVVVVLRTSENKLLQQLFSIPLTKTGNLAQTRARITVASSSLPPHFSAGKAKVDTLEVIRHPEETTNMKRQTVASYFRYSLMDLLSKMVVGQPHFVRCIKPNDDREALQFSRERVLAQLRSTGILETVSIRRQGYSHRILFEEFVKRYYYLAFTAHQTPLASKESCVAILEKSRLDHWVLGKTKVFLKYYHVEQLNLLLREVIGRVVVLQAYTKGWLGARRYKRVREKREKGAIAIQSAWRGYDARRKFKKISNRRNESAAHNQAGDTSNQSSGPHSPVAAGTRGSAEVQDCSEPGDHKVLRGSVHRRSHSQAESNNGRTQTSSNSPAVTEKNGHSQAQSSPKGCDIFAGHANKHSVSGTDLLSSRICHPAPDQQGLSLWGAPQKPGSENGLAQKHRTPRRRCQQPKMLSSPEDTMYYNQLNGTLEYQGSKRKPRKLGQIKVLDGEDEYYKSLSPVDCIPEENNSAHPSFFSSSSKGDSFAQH
Mu-type opioid receptor (Homo sapiens), sequence (P35372 whole entry): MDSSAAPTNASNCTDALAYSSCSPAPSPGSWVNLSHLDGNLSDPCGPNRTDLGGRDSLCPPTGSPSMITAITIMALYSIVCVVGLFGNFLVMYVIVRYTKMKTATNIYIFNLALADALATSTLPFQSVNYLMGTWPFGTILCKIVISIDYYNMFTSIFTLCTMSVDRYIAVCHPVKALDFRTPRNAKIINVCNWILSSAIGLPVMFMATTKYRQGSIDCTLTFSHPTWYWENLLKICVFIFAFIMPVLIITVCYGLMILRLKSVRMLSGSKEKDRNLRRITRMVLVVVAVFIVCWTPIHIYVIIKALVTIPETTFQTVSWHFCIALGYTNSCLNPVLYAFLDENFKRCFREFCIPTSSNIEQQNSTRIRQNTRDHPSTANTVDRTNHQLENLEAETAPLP
Casein kinase I isoform alpha-like (Homo sapiens), sequence (Q8N752 whole entry, canonical isoform): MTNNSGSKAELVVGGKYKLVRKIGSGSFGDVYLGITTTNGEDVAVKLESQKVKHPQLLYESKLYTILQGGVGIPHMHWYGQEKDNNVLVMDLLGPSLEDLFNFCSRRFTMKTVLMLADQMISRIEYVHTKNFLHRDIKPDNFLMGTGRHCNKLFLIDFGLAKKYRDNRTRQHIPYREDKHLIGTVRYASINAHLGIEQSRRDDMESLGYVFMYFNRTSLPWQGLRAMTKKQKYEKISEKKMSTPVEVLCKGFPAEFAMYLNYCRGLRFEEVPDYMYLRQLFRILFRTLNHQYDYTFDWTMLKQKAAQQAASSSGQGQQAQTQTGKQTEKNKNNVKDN

CN(C)CCOc1cc(-c2cn[nH]c2)ccc1NC(=O)C1COc2ccccc2O1 (stereo unspecified) [SR-3677]
inhibition [1]: < 10%
inhibition [2]: < 10%
inhibition [3]: < 10%
inhibition [4]: < 10%
inhibition [5]: < 10%
inhibition [6]: < 10%
inhibition [7]: < 10%
inhibition [8]: < 10%
inhibition [9]: < 10%
inhibition [10]: < 10%
inhibition [11]: < 10%
inhibition [12]: < 10%
inhibition [13]: < 10%
inhibition [14]: < 10%
inhibition [15]: < 10%
inhibition [16]: < 10%
inhibition [17]: < 10%
inhibition [18]: < 10%
inhibition [19]: < 10%
inhibition [20]: < 10%
inhibition [21]: < 10%
clearance [22]: 61 mL/min/kg
inhibition at 10 µM (CYP3A4): 0%
inhibition at 10 µM (CYP2D6): 75%
inhibition [23]: 68%
inhibition [24]: 43%
inhibition [25]: 19%
inhibition [26]: 6%
inhibition [27]: -2%
inhibition [28]: 25%
inhibition [29]: 5%
inhibition [30]: -8%
inhibition [31]: 7%
inhibition [32]: 5%
inhibition [33]: < 10%
inhibition [34]: < 10%
inhibition [35]: < 10%
inhibition [36]: < 10%
inhibition [37]: < 10%
inhibition [38]: 16%
inhibition [39]: < 10%
inhibition [40]: < 10%
inhibition [41]: < 10%
inhibition [42]: < 10%
inhibition (Rattus norvegicus): -1%
AUC (in vivo): 0.7 µM·h
